Kd, p[A50] and Intrinsic activity data for one compound are collected here from ChEMBL document CHEMBL1128543, “Computer-aided design and synthesis of 5-substituted tryptamines and their pharmacology at the 5-HT1D receptor: discovery of compounds with potential anti-migraine properties” (J Med Chem, 1995).

What is called Kd is the constant that tells how readily two partners part at equilibrium. A higher Kd goes with lower affinity.

Experiment [1] addresses T1, Adrenergic receptor alpha-2 (Rattus norvegicus, UniProt P22086+P19328+P22909).
T1 sequence (P22086 whole entry): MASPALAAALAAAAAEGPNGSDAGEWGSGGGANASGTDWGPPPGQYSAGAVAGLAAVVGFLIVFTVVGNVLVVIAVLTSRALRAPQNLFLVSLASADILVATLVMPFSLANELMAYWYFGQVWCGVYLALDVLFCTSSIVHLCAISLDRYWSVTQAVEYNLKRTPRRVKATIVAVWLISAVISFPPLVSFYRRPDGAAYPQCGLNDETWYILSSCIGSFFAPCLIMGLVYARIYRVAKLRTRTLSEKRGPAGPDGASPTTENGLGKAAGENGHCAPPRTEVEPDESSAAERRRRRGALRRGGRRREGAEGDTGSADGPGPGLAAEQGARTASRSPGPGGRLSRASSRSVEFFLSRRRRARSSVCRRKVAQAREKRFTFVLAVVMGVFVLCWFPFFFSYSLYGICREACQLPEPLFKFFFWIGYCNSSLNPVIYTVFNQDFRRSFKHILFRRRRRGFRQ
T1 sequence (P19328 whole entry): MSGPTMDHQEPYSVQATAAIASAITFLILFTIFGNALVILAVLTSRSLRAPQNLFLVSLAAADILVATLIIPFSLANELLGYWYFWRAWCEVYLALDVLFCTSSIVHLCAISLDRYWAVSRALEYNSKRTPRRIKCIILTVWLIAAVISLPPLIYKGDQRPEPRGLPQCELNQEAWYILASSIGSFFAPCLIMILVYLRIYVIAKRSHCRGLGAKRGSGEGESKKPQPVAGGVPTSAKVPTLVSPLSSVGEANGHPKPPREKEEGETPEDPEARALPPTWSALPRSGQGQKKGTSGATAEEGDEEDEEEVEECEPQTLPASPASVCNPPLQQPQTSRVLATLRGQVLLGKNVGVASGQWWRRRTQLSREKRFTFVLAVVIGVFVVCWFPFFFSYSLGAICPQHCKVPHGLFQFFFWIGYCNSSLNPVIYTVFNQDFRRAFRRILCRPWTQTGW
T1 sequence (P22909 whole entry): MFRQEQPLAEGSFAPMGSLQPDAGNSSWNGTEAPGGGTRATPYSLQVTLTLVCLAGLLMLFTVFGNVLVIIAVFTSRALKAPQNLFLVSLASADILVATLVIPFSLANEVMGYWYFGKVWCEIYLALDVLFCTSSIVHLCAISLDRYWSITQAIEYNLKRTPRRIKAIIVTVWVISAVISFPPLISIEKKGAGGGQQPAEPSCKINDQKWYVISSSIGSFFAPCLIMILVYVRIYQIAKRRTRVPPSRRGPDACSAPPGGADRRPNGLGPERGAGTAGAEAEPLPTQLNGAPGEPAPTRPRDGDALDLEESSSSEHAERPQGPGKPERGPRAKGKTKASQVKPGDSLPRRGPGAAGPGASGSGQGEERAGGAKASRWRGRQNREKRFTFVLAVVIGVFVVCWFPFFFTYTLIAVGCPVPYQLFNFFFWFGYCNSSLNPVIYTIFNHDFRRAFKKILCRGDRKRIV
As to the kind of experiment: Binding affinity against Alpha-2 adrenergic receptor in rat cortex using [3H]-idazoxan as radioligand. The method, boiled down: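 Competition binding on rat cortex with [³H]idazoxan (7 nM, about K_D) against a wide test range run in duplicate. Incubation was 30 min at 27 °C in 50 mM Tris-HCl, 5 mM CaCl₂, 0.1% ascorbate and 10 mM pargyline. Assays were ended by rapid filtration and read by scintillation. Values are pK_i or pIC₅₀, mean of n ≥ 3.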

Experiment [2] has as its target 5-hydroxytryptamine receptor 1B (Homo sapiens, UniProt P28222). The experiment can be described thus: Binding affinity against 5-hydroxytryptamine 1D receptor beta using rabbit saphenous vein assay. It counts as tissue-based. The method, boiled down: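 Saphenous vein rings (4–5 mm) from male New Zealand White rabbits, in Krebs–Henseleit buffer at 37 °C, pH 7.4, gassed 95% O2/5% CO2, 2 g passive force. Pretreated with pargyline (500 μM) and phenoxybenzamine (0.3 μM) for 30 min, then washed. A cumulative 5-HT curve was followed after 60 min by a curve to the test agonist. p[A50] and α relative to 5-HT maximum were derived; mean of n ≥ 3.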

Experiment [3] concerns the target 5-hydroxytryptamine receptor 1D (Homo sapiens) (UniProt P28221). As to the kind of experiment: (§1) Intrinsic activity against 5-hydroxytryptamine 1 receptor using rabbit saphenous vein assay. The format is tissue-based. The note with it: Oryctolagus cuniculus, target entry is the homologue from another species. A digest of the protocol:
(§2)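 Male New Zealand White rabbit saphenous vein rings (4–5 mm) in Krebs–Henseleit at 37 °C, pH 7.4, gassed with 95% O₂:5% CO₂, under 2 g passive force. Tissues got 30 min pargyline (500 μM) and phenoxybenzamine (0.3 μM), then were washed and checked with 1 μM 5-HT. A cumulative 5-HT curve was followed 60 min later by a test agonist curve. Potency is p[A₅₀]; α is test max/5-HT max; n ≥ 3.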

The species named for the next experiment is Oryctolagus cuniculus. The experiment is described as §1. It counts as tissue-based. The method, boiled down:
as §2

Sequence of 5-hydroxytryptamine receptor 1B (P28222 whole entry): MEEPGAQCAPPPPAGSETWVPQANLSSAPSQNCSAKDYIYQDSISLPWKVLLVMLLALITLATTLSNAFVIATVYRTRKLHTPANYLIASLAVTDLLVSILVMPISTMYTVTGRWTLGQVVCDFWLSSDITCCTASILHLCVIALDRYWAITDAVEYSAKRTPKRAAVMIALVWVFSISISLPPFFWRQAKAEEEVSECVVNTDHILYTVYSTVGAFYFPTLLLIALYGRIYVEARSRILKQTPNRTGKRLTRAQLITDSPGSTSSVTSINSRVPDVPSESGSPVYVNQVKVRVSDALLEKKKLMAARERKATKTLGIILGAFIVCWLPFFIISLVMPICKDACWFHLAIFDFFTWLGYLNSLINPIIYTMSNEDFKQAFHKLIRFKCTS
Sequence of 5-hydroxytryptamine receptor 1D (Homo sapiens) (P28221 whole entry): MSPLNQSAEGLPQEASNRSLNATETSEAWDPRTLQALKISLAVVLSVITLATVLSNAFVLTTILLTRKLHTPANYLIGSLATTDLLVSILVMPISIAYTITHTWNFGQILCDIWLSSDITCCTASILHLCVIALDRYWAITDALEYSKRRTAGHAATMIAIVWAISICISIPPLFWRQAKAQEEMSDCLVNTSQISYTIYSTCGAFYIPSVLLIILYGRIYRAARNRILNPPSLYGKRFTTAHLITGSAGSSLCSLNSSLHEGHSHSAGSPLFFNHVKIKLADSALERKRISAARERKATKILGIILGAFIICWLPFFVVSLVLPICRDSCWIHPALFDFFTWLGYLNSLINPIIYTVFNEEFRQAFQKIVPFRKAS

With `CN(C)CCc1c[nH]c2ccc(C[C@H]3COC(=O)N3)cc12` [ZOLMITRIPTAN], the Kd was determined as 7 nM in experiment [1] and 1.5 nM in experiment [2]. The p[A50] in experiment [3] was found to be 8.7. For the same compound, the Intrinsic activity in the experiment filed under Oryctolagus cuniculus came out at 0.77.
